{"source": "ChEMBL document CHEMBL1157401", "about": "“Anticancer activity of isoobtusilactone A from Cinnamomum kotoense: involvement of apoptosis, cell-cycle dysregulation, mitochondria regulation, and reactive oxygen species” (J Nat Prod, 2008)", "key": {"A549 [1]": {"test_system": "A549", "assay": "Cell cycle arrest in human A549 cells assessed as accumulation at subG1 phase at 100 uM after 48 hrs", "assay_type": "functional", "how_it_was_run": "(§1)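 Flow cytometry of cell cycle: A549 (5 × 10^5 per 60 mm dish) treated next day with 50 or 100 µM for 24, 48 or 72 h. Adherent and floating cells pooled, fixed in PBS-MeOH 1:2 at 4 °C for at least 18 h, then stained 30 min in the dark with PI 50 µg/mL plus RNase A 50 µg/mL. Sub-G1 taken as the subdiploid fraction; at least three runs.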"}, "A549 [2]": {"test_system": "A549", "assay": "Cell cycle arrest in human A549 cells assessed as accumulation at G1 phase at 100 uM after 72 hrs", "assay_type": "functional", "how_it_was_run": "as §1"}, "A549 [3]": {"test_system": "A549", "assay": "Cell cycle arrest in human A549 cells assessed as accumulation at S phase at 100 uM after 72 hrs", "assay_type": "functional", "how_it_was_run": "as §1"}, "A549 [4]": {"test_system": "A549", "assay": "Cell cycle arrest in human A549 cells assessed as accumulation at G2/M phase at 100 uM after 72 hrs", "assay_type": "functional", "how_it_was_run": "as §1"}, "A549 [5]": {"test_system": "A549", "assay": "Cell cycle arrest in human A549 cells assessed as accumulation at subG1 phase at 100 uM after 72 hrs", "assay_type": "functional", "how_it_was_run": "as §1"}, "A549 [6]": {"test_system": "A549", "assay": "Induction of apoptosis in human A549 cells assessed as DNA fragmentation after 12 hrs", "assay_type": "functional, cell-based", "how_it_was_run": "(§2)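 Apoptosis by cytoplasmic mono- and oligonucleosomes (nucleosome ELISA): A549 cells given 1, 10 or 100 µM for 6, 12, 18 or 24 h and lysed, then lysate assayed photometrically. Expressed relative to control; three experiments, mean ± SE, ANOVA with Dunnett's test.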"}, "A549 [7]": {"test_system": "A549", "assay": "Induction of apoptosis in human A549 cells assessed as DNA fragmentation after 24 hrs", "assay_type": "functional, cell-based", "how_it_was_run": "as §2"}, "A549 [8]": {"test_system": "A549", "assay": "Induction of apoptosis in human A549 cells assessed as apoptotic nucleosome at 1 uM after 6 hrs", "assay_type": "functional", "how_it_was_run": "as §2"}, "A549 [9]": {"test_system": "A549", "assay": "Induction of apoptosis in human A549 cells assessed as apoptotic nucleosome at 1 uM after 24 hrs", "assay_type": "functional", "how_it_was_run": "as §2"}, "A549 [10]": {"test_system": "A549", "assay": "Induction of apoptosis in human A549 cells assessed as apoptotic nucleosome at 100 uM after 6 hrs", "assay_type": "functional", "how_it_was_run": "as §2"}, "A549 [11]": {"test_system": "A549", "assay": "Induction of apoptosis in human A549 cells assessed as apoptotic nucleosome at 100 uM after 24 hrs", "assay_type": "functional", "how_it_was_run": "as §2"}, "A549 [12]": {"test_system": "A549", "assay": "Induction of p53 level in human A549 cells at 100 uM after 12 hrs by ELISA", "assay_type": "functional, cell-based", "how_it_was_run": "(§3)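 p53, p21/WAF1 and p27kip1 in A549 lysates by sandwich ELISA after 1, 10 or 100 µM for 6-24 h. Lysate incubated 2 h for p53 and p27kip1, 1 h for p21, at room temperature. HRP-streptavidin and TMB used, absorbance read at 450 nm, values from standard curves. Three experiments, mean ± SE.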"}, "A549 [13]": {"test_system": "A549", "assay": "Induction of p21/WAF1 protein level in human A549 cells at 100 uM after 18 hrs by ELISA", "assay_type": "functional, cell-based", "how_it_was_run": "as §3"}, "A549 [14]": {"test_system": "A549", "assay": "Increase in Bax level in human A549 cells after 6 hrs by ELISA", "assay_type": "functional, cell-based", "how_it_was_run": "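Bax and Bcl-2 in A549 lysates by sandwich ELISA after 1, 10 or 100 µM for 6-24 h. Lysate incubated 1 h at room temperature, HRP-streptavidin and TMB used, absorbance read at 450 nm. Levels interpolated from protein standard curves and compared with vehicle; three experiments, mean ± SE, ANOVA with Dunnett's test.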"}, "A549 [15]": {"test_system": "A549", "assay": "Decrease in mitochondrial potential in human A549 cells assessed as decrease in fluorescent intensity of rhodamine 123 staining", "assay_type": "functional, cell-based", "how_it_was_run": "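Mitochondrial membrane potential: A549 cells with or without 100 µM for 6, 12, 18 or 24 h, then moved to serum-free medium containing 10 µM rhodamine 123 for 15 min at 37 °C. Cells collected and fluorescence read within 15 min, ex 490 / em 515 nm.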"}, "A549 [16]": {"test_system": "A549", "assay": "Induction of cytochrome C release in human A549 cells by ELISA", "assay_type": "functional, cell-based", "settings": "TDE = time-dependent effect", "how_it_was_run": "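Cytochrome c release: A549 cells given 100 µM or DMSO vehicle for 6, 12, 18 or 24 h at 37 °C. Cytosolic fraction taken by digitonin permeabilization and mitochondrial fraction by detergent lysis, each measured by cytochrome c ELISA. Three experiments, mean ± SE.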"}, "A549 [17]": {"test_system": "A549", "assay": "Induction of apoptosis in human A549 cells assessed as caspase 9 activation at 100 uM", "assay_type": "functional, cell-based", "how_it_was_run": "(§4)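 Caspase-9 and caspase-3 activity: A549 cells given 100 µM for 6-24 h and lysed on ice 1 h. 80 µg lysate incubated with substrate at pH 7.2, 37 °C, 1 h in the dark. Caspase-9 read colorimetrically at 405 nm and caspase-3 with AFC substrate, ex 400 / em 520 nm. Reported as percent change versus the 0 h group.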"}, "A549 [18]": {"test_system": "A549", "assay": "Induction of apoptosis in human A549 cells assessed as caspase 3 activation at 100 uM", "assay_type": "functional, cell-based", "how_it_was_run": "as §4"}, "A549 [19]": {"test_system": "A549", "assay": "Antioxidant activity in human A549 cells assessed as increase in dichlorofluorescein florescence intensity after 30 mins relative to untreated cells", "assay_type": "functional, cell-based", "how_it_was_run": "(§5)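 Intracellular ROS (H2O2/peroxide) by DCF fluorescence: A549 cells at 80% confluence exposed to 100 µM for 30 min, then 10 µM DCFH-DA 30 min in the dark, trypsinized and resuspended in PBS. Read by flow cytometry, ex 488 / em 525-550 nm. For scavenger tests, NAC (10 mM) or other agents given 30 min before compound.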"}, "A549 [20]": {"test_system": "A549", "assay": "Antioxidant activity in human A549 cells assessed as N-acetyl-l-cysteine-induced production of H2O2", "assay_type": "functional, cell-based", "how_it_was_run": "as §5"}, "A549 [21]": {"test_system": "A549", "assay": "Reversal of antiproliferative activity against human A549 cells in presence of N-acetyl-l-cysteine", "assay_type": "functional, cell-based", "how_it_was_run": "(§6)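 ROS-dependence of growth inhibition: A549 cells pretreated with NAC (10 mM) or L-NAME (100 µM) for 2 h, then 100 µM compound for 24 h. Proliferation read by MTT assay at OD 570 nm.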"}, "A549 [22]": {"test_system": "A549", "assay": "Reversal of antiproliferative activity against human A549 cells in presence of nitro-L-arginine methyl ester", "assay_type": "functional, cell-based", "how_it_was_run": "as §6"}, "A549 [23]": {"test_system": "A549", "assay": "Inhibition of migration in human A549 cells", "assay_type": "functional, cell-based", "how_it_was_run": "(§7)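 Transwell migration with 8 µm inserts, or Matrigel-coated inserts for invasion: 5 × 10^4 A549 cells in serum-free medium placed in the upper chamber over medium with 10% FBS, 24 h at 37 °C, 5% CO2. Migrated cells stained, dye extracted and read at 560 nm. Reported as percent of control; compound tested at 1 and 10 µM, with NAC pretreatment in reversal tests.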"}, "A549 [24]": {"test_system": "A549", "assay": "Inhibition of invasion in human A549 cells", "assay_type": "functional, cell-based", "how_it_was_run": "as §7"}, "A549 [25]": {"test_system": "A549", "assay": "Reversal of inhibition of migration in human A549 cells at 10 uM in presence of N-acetyl-l-cysteine", "assay_type": "functional, cell-based", "how_it_was_run": "as §7"}, "A549 [26]": {"test_system": "A549", "assay": "Reversal of inhibition of invasion in human A549 cells at 10 uM in presence of N-acetyl-l-cysteine", "assay_type": "functional, cell-based", "how_it_was_run": "as §7"}, "A549 [27]": {"test_system": "A549", "assay": "Induction of p27kip1 level in human A549 cells at 100 uM after 18 hrs by ELISA", "assay_type": "functional, cell-based", "how_it_was_run": "as §3"}}, "note": "Calls of active or inactive are those of the source. The rule behind the calls is not given here."}
{"smiles": "C=C1OC(=O)/C(=C/CCCCCCCCCCCCC)[C@@H]1O", "note": "[ISOOBTUSILACTONE A]", "values": [{"measurement": "Activity", "setting": "A549 [1]", "result": 47.64, "unit": "%"}, {"measurement": "Activity", "setting": "A549 [2]", "result": 41.73, "unit": "%"}, {"measurement": "Activity", "setting": "A549 [3]", "result": 16.24, "unit": "%"}, {"measurement": "Activity", "setting": "A549 [4]", "result": 42.03, "unit": "%"}, {"measurement": "Activity", "setting": "A549 [5]", "result": 60.25, "unit": "%"}, {"measurement": "Activity", "setting": "A549 [6]", "result": "Active"}, {"measurement": "Activity", "setting": "A549 [7]", "result": "Active"}, {"measurement": "Activity", "setting": "A549 [8]", "result": 3.5}, {"measurement": "Activity", "setting": "A549 [9]", "result": 16}, {"measurement": "Activity", "setting": "A549 [10]", "result": 4.5}, {"measurement": "Activity", "setting": "A549 [11]", "result": 25}, {"measurement": "Activity", "setting": "A549 [12]", "result": "Active"}, {"measurement": "Activity", "setting": "A549 [13]", "result": "Active"}, {"measurement": "Activity", "setting": "A549 [14]", "result": "Active"}, {"measurement": "Activity", "setting": "A549 [15]", "result": "Active"}, {"measurement": "Activity", "setting": "A549 [16]", "result": "tde"}, {"measurement": "Activity", "setting": "A549 [17]", "result": "Active"}, {"measurement": "Activity", "setting": "A549 [18]", "result": "Active"}, {"measurement": "Activity", "setting": "A549 [19]", "result": "Active"}, {"measurement": "Activity", "setting": "A549 [20]", "result": "Active"}, {"measurement": "Activity", "setting": "A549 [21]", "result": "inactive"}, {"measurement": "Activity", "setting": "A549 [22]", "result": "Active"}, {"measurement": "Activity", "setting": "A549 [23]", "result": "Active"}, {"measurement": "Activity", "setting": "A549 [24]", "result": "Active"}, {"measurement": "Activity", "setting": "A549 [25]", "result": "Active"}, {"measurement": "Activity", "setting": "A549 [26]", "result": "Active"}, {"measurement": "Activity", "setting": "A549 [27]", "result": "Active"}]}
